The source made the active and inactive calls. The rule behind the calls is not given here.
What was measured:
ASPC1 [1] = assay: Anticlonogenic activity against human Aspc-1 cells at 2 uM after 21 days by crystal violet staining based assay relative to control; assay type: functional; conditions: ASPC1, 504 h
How it was run: (§1)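 Anchorage-dependent colony formation: AsPC-1 cells seeded at 1000 cells/well in six-well plates and treated with compound. Colony formation is expressed as percent of vehicle treatment. Mean ± SD from at least three independent experiments, each in duplicate.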

ASPC1 [2] = assay: Anticlonogenic activity against human Aspc-1 cells at 10 uM after 21 days by crystal violet staining based assay relative to control; assay type: functional; conditions: ASPC1, 504 h; how it was run: as §1
ASPC1 [3] = assay: Growth inhibition of human Aspc-1 cells after 72 hrs by MTS assay; assay type: functional, cell-based; conditions: ASPC1, 72 h
How it was run: (§2)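 Growth inhibition by MTS viability read-out. Cells seeded in 96-well plates at 4000/well (AsPC-1) or 8500/well (MDA-MB-231). Mean ± SD from at least three independent experiments, each in duplicate.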

MDA-MB-231 = assay: Growth inhibition of human MDA-MB-231 cells after 72 hrs by MTS assay; assay type: functional, cell-based; conditions: MDA-MB-231, 72 h; how it was run: as §2
[4] = target: T1, Glutaminase liver isoform, mitochondrial (Homo sapiens) (UniProt Q9UI32); assay: Inhibition of human GLS2 in GLS1 deficient human Aspc-1 cells assessed as decrease in cellular glutamate production at 3.13 to 100 uM after 4 hrs by amplex red glutamic acid assay
T1 sequence (whole entry): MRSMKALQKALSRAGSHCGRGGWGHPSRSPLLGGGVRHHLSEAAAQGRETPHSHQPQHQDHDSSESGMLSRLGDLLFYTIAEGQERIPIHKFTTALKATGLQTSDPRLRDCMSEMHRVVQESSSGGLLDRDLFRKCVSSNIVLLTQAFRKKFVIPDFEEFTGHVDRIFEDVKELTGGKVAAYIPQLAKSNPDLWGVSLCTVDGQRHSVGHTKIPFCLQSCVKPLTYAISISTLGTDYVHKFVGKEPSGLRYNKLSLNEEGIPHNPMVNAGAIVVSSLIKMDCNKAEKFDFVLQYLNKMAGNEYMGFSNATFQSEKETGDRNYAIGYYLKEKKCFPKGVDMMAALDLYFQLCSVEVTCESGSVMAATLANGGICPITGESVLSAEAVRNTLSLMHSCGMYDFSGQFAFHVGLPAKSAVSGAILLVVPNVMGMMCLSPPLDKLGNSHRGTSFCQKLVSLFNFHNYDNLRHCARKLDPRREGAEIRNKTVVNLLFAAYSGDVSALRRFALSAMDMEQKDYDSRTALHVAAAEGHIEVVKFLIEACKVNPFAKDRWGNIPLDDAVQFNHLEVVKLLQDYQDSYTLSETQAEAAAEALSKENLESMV
How it was run: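 GLS-knockout AsPC-1 cells made with GLS-KO ZFN mRNA, single-cell cloned, and grown in glutamine-free RPMI 1640 with 10% FBS. Cells seeded at 30 000/well and grown 24 h at 37 °C. Treated 4 h with 1% DMSO vehicle or 3.13−100 μM inhibitor, washed with PBS, and lysed in NP-40 buffer (4 °C, 20 min). Lysate glutamate measured by Amplex Red. Three independent experiments in duplicate.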

[5] = Terminal half life in Sprague-Dawley rat at 2 mg/kg, iv by HPLC-MS analysis; assay type: ADME, organism-based; conditions: in vivo, read-out: beta t1/2 (converted)
How it was run: (§3)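 Male rats (330−380 g, 9−10 weeks old), jugular-vein cannulated 1 day before dosing, n = 3. Dosed iv in DMA/PEG400 (20%/80%, v/v) or po in 1% CMC/0.5% Tween-80. Blood (100 μL) drawn at 0, 2 min, 5 min (iv only), 15 and 30 min, and 1, 2, 4, 6, 8 and 24 h. Plasma measured by LC-MS/MS; parameters from noncompartmental analysis.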

[6] = Terminal half life in Sprague-Dawley rat at 10 mg/kg, po by HPLC-MS analysis; assay type: ADME, organism-based; conditions: in vivo, read-out: beta t1/2 (converted); how it was run: as §3
[7] = Volume of distribution at steady state in Sprague-Dawley rat at 2 mg/kg, iv by HPLC-MS analysis; assay type: ADME, organism-based; conditions: in vivo, read-out: Vdss
How it was run: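 Male rats (330−380 g, 9−10 weeks old), quarantined 1 week, jugular-vein cannula implanted 1 day before dosing; n = 3. Single iv dose in DMA/PEG400 (20%/80%, v/v). Blood (100 μL) was drawn via cannula at 0, 2, 5, 15, 30 min and 1, 2, 4, 6, 8, 24 h and kept on ice. Plasma was analysed by HPLC−MS/MS. Vss came from noncompartmental analysis.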

[8] = Cmax in Sprague-Dawley rat at 10 mg/kg, po by HPLC-MS analysis; assay type: ADME, organism-based; design: dose 10 mg/kg, route oral; conditions: in vivo; how it was run: as §3
[9] = Tmax in Sprague-Dawley rat at 10 mg/kg, po by HPLC-MS analysis; assay type: ADME, organism-based; conditions: in vivo; how it was run: as §3
[10] = AUC (0 to infinity) in Sprague-Dawley rat at 2 mg/kg, iv by HPLC-MS analysis; assay type: ADME, organism-based; design: dose 2 mg/kg, route intravenous, time infinity; conditions: in vivo; how it was run: as §3
[11] = AUC (0 to infinity) in Sprague-Dawley rat at 10 mg/kg, po by HPLC-MS analysis; assay type: ADME, organism-based; design: dose 10 mg/kg, time infinity, route oral; conditions: in vivo
How it was run: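 Male rats (330−380 g, 9−10 weeks old), jugular-vein cannulated 1 day before dosing, n = 3. Oral dose given in 1% CMC/0.5% Tween-80. Blood (100 μL) taken via cannula at 0, 15 and 30 min and 1, 2, 4, 6, 8 and 24 h, kept on ice. Plasma analysed by HPLC−tandem MS. Parameters from noncompartmental analysis.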

[12] = Oral bioavailability in Sprague-Dawley rat at 10 mg/kg by HPLC-MS analysis; assay type: ADME, organism-based; conditions: in vivo; how it was run: as §3
ASPC1 [13] = assay: Antitumor activity against human Aspc-1 cells xenografted in Balb/cAnN.Cg-Foxn1nu/CrlNarl mouse assessed as tumor growth inhibition at 25 mg/kg, ip once daily administered for 5 days followed by 2 days without dosing for 43 days relative to control; assay type: functional; conditions: read-out: TGI
How it was run: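 Male nude mice (7−8 weeks, 18−22 g) received 4.5 × 10^6 AsPC-1 cells sc in the right flank, in HBSS mixed 1:1 with Matrigel. Mice were randomized once mean tumor reached ~100 mm3 (day 1). Dosing was ip once daily, 5 days on/2 days off, with 2% DMSO/PBS as vehicle. Tumors were measured twice weekly, V = ab²/2. %TGI = [1 − ((Tt − T0)/(Ct − C0))] × 100 from median volumes; Student's t test.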

[14] = Inhibition of recombinant human His-tagged KGA S384A mutant expressed in Escherichia coli BL21(DE3)pLysS using glutamine substrate preincubated for 10 mins followed by substrate addition measured after 60 mins
[15] = Inhibition of recombinant human His-tagged KGA R387A mutant expressed in Escherichia coli BL21(DE3)pLysS using glutamine substrate preincubated for 10 mins followed by substrate addition measured after 60 mins
[16] = Inhibition of recombinant human His-tagged KGA R387L mutant expressed in Escherichia coli BL21(DE3)pLysS using glutamine substrate preincubated for 10 mins followed by substrate addition measured after 60 mins
[17] = Inhibition of recombinant human His-tagged KGA K507A mutant expressed in Escherichia coli BL21(DE3)pLysS using glutamine substrate preincubated for 10 mins followed by substrate addition measured after 60 mins
ASPC1 [18] = assay: Synergistic cytotoxicity against human Aspc-1 cells assessed as reduction in cell viability at ED50 in presence of doxorubicin by MTS assay; assay type: functional
How it was run: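 AsPC-1 cells treated with compound combinations and viability read by MTS. Combination index at ED50, ED75 and ED90 calculated by the Chou−Talalay method. CI = 1 additive, <1 synergism, >1 antagonism. Representative of three independent experiments.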

[19] = compound: Cc1cc(/C=C2\SC(=O)NC2=O)c(C)n1-c1ccc(-c2ccc(/C=C3\SC(=O)NC3=O)cc2)cc1; assay: (§4) Mixed-type inhibition of recombinant human KGA (L123 to L669 residues) expressed in Escherichia coli BL21(DE3)pLysS assessed as Vmax for substrate at 0.05 uM using glutamine substrate preincubated for 10 mins followed by substrate addition measured after 60 mins by Linerweaver-Burk plot analysis (reference value: 26.2 +/- 0.2 nmol/min/ug)
How it was run: (§5)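 Kinetic analysis on human KGA: glutamine saturation profiles recorded at 0−0.4 μM inhibitor. Km and Vmax derived at each inhibitor concentration to assign the inhibition mode.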

[20] = compound: Cc1cc(/C=C2\SC(=O)NC2=O)c(C)n1-c1ccc(-c2ccc(/C=C3\SC(=O)NC3=O)cc2)cc1; assay: as §4, with “0.1” for “0.05”; how it was run: as §5
[21] = compound: Cc1cc(/C=C2\SC(=O)NC2=O)c(C)n1-c1ccc(-c2ccc(/C=C3\SC(=O)NC3=O)cc2)cc1; assay: as §4, with “0.2” for “0.05”; how it was run: as §5
[22] = compound: Cc1cc(/C=C2\SC(=O)NC2=O)c(C)n1-c1ccc(-c2ccc(/C=C3\SC(=O)NC3=O)cc2)cc1; assay: as §4, with “0.4” for “0.05”; how it was run: as §5
[23] = compound: Cc1cc(/C=C2\SC(=O)NC2=O)c(C)n1-c1ccc(-c2ccc(/C=C3\SC(=O)NC3=O)cc2)cc1; assay: as §4, with “Km” for “Vmax”, “25.5” for “26.2”, “0.6 mM)” for “0.2 nmol/min/ug)”; how it was run: as §5
[24] = compound: Cc1cc(/C=C2\SC(=O)NC2=O)c(C)n1-c1ccc(-c2ccc(/C=C3\SC(=O)NC3=O)cc2)cc1; assay: as §4, with “Km” for “Vmax”, “0.1” for “0.05”, “25.5” for “26.2”, “0.6 mM)” for “0.2 nmol/min/ug)”; how it was run: as §5

## O=C(Cc1ccccc1)Nc1nnc(CCSCCc2nnc(NC(=O)Cc3ccccc3)s2)s1
ASPC1 [1]
  inhibition at 2 µM: 41%
ASPC1 [2]
  inhibition at 10 µM: 98%
ASPC1 [3]
  IC50: 10200 nM
MDA-MB-231
  IC50: 6800 nM
[4]
  inhibition: inactive
[5]
  half-life: 5.3 h
[6]
  half-life: 2 h
[7]
  Vd: 8.8 L/kg
[8]
  Cmax: 40 ng/mL
[9]
  Tmax: 0.7 h
[10]
  AUC(0-inf): 636 ng·h/mL
[11]
  AUC(0-inf): 73 ng·h/mL
[12]
  bioavailability: 2%
ASPC1 [13]
  inhibition in vivo at 25 mg/kg: 55%
[14]
  IC50: 65 nM
[15]
  IC50: 63 nM
[16]
  IC50: 345 nM
[17]
  IC50: 66 nM
ASPC1 [18]
  CI: 0.45 - 0.68

B1: Glutaminase kidney isoform, mitochondrial (Homo sapiens), O94925 (protein)
chain: MMRLRGSGMLRDLLLRSPAGVSATLRRAQPLVTLCRRPRGGGRPAAGPAAAARLHPWWGGGGWPAEPLARGLSSSPSEILQELGKGSTHPQPGVSPPAAPAAPGPKDGPGETDAFGNSEGKELVASGENKIKQGLLPSLEDLLFYTIAEGQEKIPVHKFITALKSTGLRTSDPRLKECMDMLRLTLQTTSDGVMLDKDLFKKCVQSNIVLLTQAFRRKFVIPDFMSFTSHIDELYESAKKQSGGKVADYIPQLAKFSPDLWGVSVCTVDGQRHSTGDTKVPFCLQSCVKPLKYAIAVNDLGTEYVHRYVGKEPSGLRFNKLFLNEDDKPHNPMVNAGAIVVTSLIKQGVNNAEKFDYVMQFLNKMAGNEYVGFSNATFQSERESGDRNFAIGYYLKEKKCFPEGTDMVGILDFYFQLCSIEVTCESASVMAATLANGGFCPITGERVLSPEAVRNTLSLMHSCGMYDFSGQFAFHVGLPAKSGVAGGILLVVPNVMGMMCWSPPLDKMGNSVKGIHFCHDLVSLCNFHNYDNLRHFAKKLDPRREGGDQRVKSVINLLFAAYTGDVSALRRFALSAMDMEQRDYDSRTALHVAAAEGHVEVVKFLLEACKVNPFPKDRWNNTPMDEALHFGHHDVFKILQEYQVQYTPQGDSDNGKENQTVHKNLDGLL
[19]
  Vmax: 26.3 nmol/min/µg
[20]
  Vmax: 26.2 nmol/min/µg
[21]
  Vmax: 22.9 nmol/min/µg
[22]
  Vmax: 15 nmol/min/µg
[23]
  Km: 50.9 mM
[24]
  Km: 69.7 mM

Source: ChEMBL document CHEMBL4011632, “Design, Synthesis, and Evaluation of Thiazolidine-2,4-dione Derivatives as a Novel Class of Glutaminase Inhibitors” (J Med Chem, 2017)
